# Laboratory results as given in PMC12123727 (BMC Cancer, 2025).
# Where two headings read alike, the source gives them in different places.
# Key:
# [1] = Phase 1 safety evaluation; type: in vivo, human; conditions: for tolerability: Chinese patients with r/r B cell NHL, 40-80 mg BID
# Summary of the method: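 3 + 3 escalation of oral test compound, 40, 60 or 80 mg BID 4 h apart, 7 days on and 7 off, after a single dose on D-3. Investigators graded AEs at every visit per CTCAE v5.0. DLT was assessed over cycle 1 and covered grade 4 cytopenias, febrile or bleeding grade ≥3 cytopenias, and grade ≥3 non-hematological toxicity. Safety set: ≥1 dose and ≥1 safety evaluation.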
# [2] = tested on: r/r B cell NHL or chronic lymphocytic leukemia; conditions: cited from earlier work
# r/r B cell NHL = assay: Phase 1 efficacy; type: in vivo, human
# advanced solid tumor = conditions: combined with pazopanib, follow-up, cited from earlier work
compound,measurement,setting,value
"CN(C)Cc1c(C(=O)NCCOc2ccc(C(=O)NO)cc2)oc2ccccc12 [abexinostat, Abexinostat]",TEAE: Neutropenia,"[1]; 80 mg BID (n = 4), Any grade",3 (75.0) n (%)
same,TEAE: Thrombocytopenia,"[1]; 80 mg BID (n = 4), Any grade",1 (25.0) n (%)
same,TEAE: Urinary white blood cell positivity,"[1]; 80 mg BID (n = 4), Any grade",1 (25.0) n (%)
same,TEAE: Any TEAEs,"[1]; 80 mg BID (n = 4), ≥ Grade 3",2 (50.0) n (%)
same,TEAE: Hyperglycemia,"[1]; 80 mg BID (n = 4), ≥ Grade 3",1 (25.0) n (%)
same,TEAE: Hypertriglyceridemia,"[1]; 80 mg BID (n = 4), ≥ Grade 3",2 (50.0) n (%)
same,Dose reduction due to TEAEs,"[1]; 80 mg BID group, QTc interval prolongation",one patient
same,recommended phase 2 dose (RP2D),"[1]; 7 days on, 7 days off, oral",80 mg BID
same,tolerability,[1],well-tolerated
same,tolerability,[1]; listed as Abexinostat,favorable tolerability
same,TEAE: Abnormal ST segment on electrocardiogram,"[1]; Total (n = 11), Any grade",3 (27.3) n (%)
same,TEAE: Abnormal T-wave on electrocardiogram,"[1]; Total (n = 11), Any grade",4 (36.4) n (%)
same,TEAE: Anemia,"[1]; Total (n = 11), Any grade",4 (36.4) n (%)
same,TEAE: Any TEAEs,"[1]; Total (n = 11), Any grade",11 (100) n (%)
same,TEAE: Diarrhea,"[1]; Total (n = 11), Any grade",4 (36.4) n (%)
same,TEAE: Elevated low-density lipoprotein,"[1]; Total (n = 11), Any grade",3 (27.3) n (%)
same,TEAE: Elevated α-hydroxybutyrate dehydrogenase,"[1]; Total (n = 11), Any grade",3 (27.3) n (%)
same,TEAE: Fatigue,"[1]; Total (n = 11), Any grade",4 (36.4) n (%)
same,TEAE: Hypercholesterolemia,"[1]; Total (n = 11), Any grade",3 (27.3) n (%)
same,TEAE: Hyperglycemia,"[1]; Total (n = 11), Any grade",3 (27.3) n (%)
same,TEAE: Hypertriglyceridemia,"[1]; Total (n = 11), Any grade",6 (54.5) n (%)
same,TEAE: Hyperuricemia,"[1]; Total (n = 11), Any grade",3 (27.3) n (%)
same,TEAE: Hypoalbuminemia,"[1]; Total (n = 11), Any grade",5 (45.5) n (%)
same,TEAE: Hypoproteinemia,"[1]; Total (n = 11), Any grade",5 (45.5) n (%)
same,TEAE: Leukopenia,"[1]; Total (n = 11), Any grade",4 (36.4) n (%)
same,TEAE: Lymphopenia,"[1]; Total (n = 11), Any grade",3 (27.3) n (%)
same,TEAE: Nausea,"[1]; Total (n = 11), Any grade",3 (27.3) n (%)
same,TEAE: Neutropenia,"[1]; Total (n = 11), Any grade",5 (45.5) n (%)
same,TEAE: Thrombocytopenia,"[1]; Total (n = 11), Any grade",5 (45.5) n (%)
same,TEAE: Urinary white blood cell positivity,"[1]; Total (n = 11), Any grade",3 (27.3) n (%)
same,TEAE: Any TEAEs,"[1]; Total (n = 11), ≥ Grade 3",5 (45.5) n (%)
same,TEAE: Hyperglycemia,"[1]; Total (n = 11), ≥ Grade 3",1 (9.1) n (%)
same,TEAE: Hypertriglyceridemia,"[1]; Total (n = 11), ≥ Grade 3",3 (27.3) n (%)
same,TEAE: Thrombocytopenia,"[1]; Total (n = 11), ≥ Grade 3",2 (18.2) n (%)
same,dose limiting toxicity (DLT),"[1]; dose escalation 40, 60, 80 mg BID, assessed after cycle 1",No DLT
same,≥ grade 3 thrombocytopenia,"[1]; safety set, all doses, 2/11 (abstract: grade 3)",18.2%
same,≥ grade 3 hypertriglyceridemia,"[1]; safety set, all doses, 3/11 (abstract: grade 3)",27.3%
same,any grade TEAE: abnormal T wave on electrocardiogram,"[1]; safety set, all doses, 4/11",36.4%
same,any grade TEAE: anemia,"[1]; safety set, all doses, 4/11",36.4%
same,any grade TEAE: diarrhea,"[1]; safety set, all doses, 4/11",36.4%
same,any grade TEAE: fatigue,"[1]; safety set, all doses, 4/11",36.4%
same,any grade TEAE: leukopenia,"[1]; safety set, all doses, 4/11",36.4%
same,any grade TEAE: hypoalbuminemia,"[1]; safety set, all doses, 5/11",45.5%
same,any grade TEAE: hypoproteinemia,"[1]; safety set, all doses, 5/11",45.5%
same,any grade TEAE: neutropenia,"[1]; safety set, all doses, 5/11",45.5%
same,any grade TEAE: thrombocytopenia,"[1]; safety set, all doses, 5/11",45.5%
same,any grade TEAE: hypertriglyceridemia,"[1]; safety set, all doses, 6/11",54.5%
same,grade of most TEAEs,"[1]; safety set, n = 11",grade 1 or 2
same,median OS,"[2]; PCYC-0401, DLBCL",10.2 months
same,median PFS,"[2]; PCYC-0401, DLBCL",2.8 months
same,median OS,"[2]; PCYC-0401, FL",not reached
same,median PFS,"[2]; PCYC-0401, FL",10.2 months
same,ORR,"[2]; PCYC-0401, patients with DLBCL, 5/16",31%
same,ORR,"[2]; PCYC-0401, patients with FL, 9/16",56%
same,12-month PFS rate,r/r B cell NHL; FAS,30.0%
same,30-month PFS rate,r/r B cell NHL; FAS,20.0%
same,39-month OS rate,r/r B cell NHL; FAS,64.8%
same,duration of response (DoR),r/r B cell NHL; FAS,not reached
same,median overall survival (OS),r/r B cell NHL; FAS,not reached
same,median progression-free survival (PFS),r/r B cell NHL; FAS,5.01 months
same,objective response rate (ORR),"r/r B cell NHL; FAS, 4/10, all doses",40.0%
same,disease control rate (DCR),"r/r B cell NHL; FAS, 6/10",60%
same,PFS of the patient who achieved CR,"r/r B cell NHL; Patient 2, DLBCL, 40 mg BID, still on treatment",over 30 months
same,patients still alive,"r/r B cell NHL; at data cutoff November 30, 2023",Seven patients
same,median DoR,r/r B cell NHL; patients with FL,7.82 months
same,median PFS,r/r B cell NHL; patients with FL,8.38 months
same,ORR,"r/r B cell NHL; patients with FL, 3/6",50%
same,DCR,"r/r B cell NHL; patients with FL, 5/6",83.3%
same,DCR,"r/r B cell NHL; r/r DLBCL patients, 1/4",25%
same,ORR,"r/r B cell NHL; r/r DLBCL patients, 1/4",25%
same,median duration of treatment in exceptional responders,advanced solid tumor; range 39.8–133 +,44.1 months
same,time on treatment of one patient with RCC,advanced solid tumor,> 11 years
